Assay [1] has as its system L1210. Kind of assay: Inhibitory concentration against proliferation of cultured lymphoid leukemia L1210 cells during 48 hrs. It counts as functional. The following applies: Mus musculus, L1210, 48 h; read-out: ID50 (the source's name).
Assay [2] deals with L1210. Kind of assay: Fraction of cell population of cultured lymphoid leukemia L1210 cells in mitosis at a dose of 0.01 uM after 12 hr. In kind it is functional, Mus musculus.
Assay [3] concerns L1210. Kind of assay: Fraction of cell population of cultured lymphoid leukemia L1210 cells in mitosis at a dose of 0.3 uM after 12 hr. It counts as functional, Mus musculus.
Assay [4] relates to Mus musculus. In words: Increase in life span at the highest nontoxic dose against P-388 tumor cell […] at 25 mg/kg. It counts as functional. The following applies: P388. Put shortly:
(§1)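 Mice bearing lymphocytic leukemia P-388 (parental or drug-resistant sublines). The reported value is the increase in life span at the highest nontoxic dose tested.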

Assay [5] deals with Mus musculus. Kind of assay: Increase in life span at the highest nontoxic dose against P-388 tumor cell […] at 67 mg/kg. In kind it is functional. The following applies: P388. Put shortly: as §1
Assay [6] relates to L1210. In words: Fraction of cell population of cultured lymphoid leukemia L1210 cells in mitosis at a dose of 0.03 uM after 12 hr. In kind it is functional, Mus musculus.
Assay [7] deals with L1210. In words: Fraction of cell population of cultured lymphoid leukemia L1210 cells in mitosis at a dose of 0.3 uM after 24 hr. It counts as functional, Mus musculus.
The subject of assay [8] is Mus musculus. In words: Increase in life span at the highest nontoxic dose against P-388 tumor cell […] was determined at 100 mg/kg. In kind it is functional. The following applies: P388. The method in brief: as §1
Assay [9] relates to Mus musculus. Kind of assay: Increase in life span at the highest nontoxic dose against P-388 tumor cell after 1,5,9 day at 30 mg/kg. The following applies: P388. It counts as functional. Put shortly: as §1
Assay [10] relates to Mus musculus. In words: Increase in life span at the highest nontoxic dose against P-388 tumor cell […] at 90 mg/kg. The following applies: P388. In kind it is functional. The method in brief: as §1
The test system of assay [11] is Mus musculus. In words: Increase in life span at the highest nontoxic dose against Vincristine-resistant line of P-388 tumor cell […] at 12 mg/kg. In kind it is functional. The following applies: P388. Put shortly: as §1
Assay [12] relates to Mus musculus. Kind of assay: Increase in life span at the highest nontoxic dose against P-388 tumor cell […] at 100 mg/kg. It counts as functional. The following applies: P388. Put shortly:
as §1

The test system of assay [13] is Mus musculus. Kind of assay: Increase in life span at the highest nontoxic dose against P-388 tumor cell […] at 50 mg/kg. In kind it is functional. The following applies: P388. The method in brief:
as §1

Assay [14] deals with Mus musculus. In words: Increase in life span at the highest nontoxic dose against P-388 tumor cell […] was determined at 25 mg/kg. It counts as functional. The following applies: P388. The method in brief:
as §1

Assay [15] relates to Mus musculus. In words: Increase in life span at the highest nontoxic dose against methotrexate resistant cell line of P-388 tumor cell […] at 25 mg/kg. It counts as functional. The following applies: P388. The method in brief:
as §1

Assay [16] has as its system Mus musculus. In words: Increase in life span at the highest nontoxic dose against P-388 tumor cell after 1-9 days at 25 mg/kg. The following applies: P388. In kind it is functional. The method in brief:
as §1

For assay [17], the system named is L1210. In words: Fraction of cell population of cultured lymphoid leukemia L1210 cells in mitosis at a dose of 0.1 uM after 12 hr. It counts as functional, Mus musculus.
Assay [18] deals with Mus musculus. In words: Increase in life span at the highest nontoxic dose against P-388 tumor cell after 1-5 days at 12 mg/kg. The following applies: P388. In kind it is functional. The method in brief: as §1
In assay [19] the test system is Mus musculus. In words: Increase in life span at the highest nontoxic dose against P-388 tumor cell after 1,5,9 day at 12.5 mg/kg. In kind it is functional. The following applies: P388. Put shortly: as §1
Assay [20] concerns Mus musculus. In words: Increase in life span at the highest nontoxic dose against P-388 tumor cell […] at 200 mg/kg. It counts as functional. The following applies: P388. Put shortly:
as §1

Assay [21] concerns Mus musculus. In words: Increase in life span at the highest nontoxic dose against P-388 tumor cell after 1,5,9 day at 6.25 mg/kg. The following applies: P388.

A value given as a limit tells only on which side of the number the result lay.

For the molecule `CCOC(=O)Nc1cc2c(c(N)n1)N=C(c1cc(OC)c(OC)c(OC)c1)CN2`, the IC50 in assay [1] came to 78 nM.
With `CCOC(=O)Nc1cc2c(c(N)n1)N=C(c1ccc(-c3ccccc3)cc1)CN2`, the Mitotic index in assay [2] came to 0.65; in assay [3], 0.42. In assay [4], the ILS (commonly how much longer treated animals lived than controls) at 25 mg/kg was found to be 36%. For the same molecule, the IC50 in [1] is 6.1 nM.
Regarding `CCOC(=O)Nc1cc2c(c(N)n1)N=C(CN(C)c1ccccc1)CN2`, the ILS at 67 mg/kg in assay [5] stood at 90%. In addition, the Mitotic index in [6] stood at 0.77; in [7], 0.8. In assay [8], this molecule registered an ILS at 100 mg/kg of 114%. Further, in assay [1], the IC50 was 8.4 nM.
In the case of `CCOC(=O)Nc1cc2c(c(N)n1)N=C(c1cccc(OC)c1)CN2`, the IC50 in assay [1] turned out to be 1.22 nM.
Consider `CCOC(=O)Nc1cc2c(c(N)n1)N=C(c1ccc(F)cc1)CN2`, for which the IC50 in assay [1] amounted to 6.8 nM.
Turning to `CCOC(=O)Nc1cc2c(c(N)n1)N=C(c1ccc(N)cc1)CN2`, the IC50 in assay [1] worked out at 23 nM.
For the molecule `CCOC(=O)Nc1cc2c(c(N)n1)N=C(c1ccc(C(F)(F)F)cc1)CN2`, the ILS at 30 mg/kg in assay [9] came to 0%. In [10], the ILS at 90 mg/kg came to 0%. Also, in [1], the IC50 amounted to 150 nM.
`CCOC(=O)Nc1cc2c(c(N)n1)N=C(c1ccc(C)cc1C)CN2`: the IC50 in [1] was 42 nM.
In the case of `CCOC(=O)Nc1cc2c(c(N)n1)N=C(c1ccccc1)CN2`, the ILS at 12 mg/kg in assay [11] is 50%. Further, the IC50 in assay [1] came to 4.7 nM.
In assay [6], `CCOC(=O)Nc1cc2c(c(N)n1)N=C(CN(C)c1ccc(Cl)cc1)CN2` registered a Mitotic index of 0.71. This molecule gave an ILS at 100 mg/kg in [12] of 65%. In assay [1], the IC50 was 14.5 nM.
In [13], `CCOC(=O)Nc1cc2c(c(N)n1)N=C(CN(C)c1ccc(OC)cc1)CN2` had an ILS at 50 mg/kg of 80%. Moreover, the Mitotic index in [6] is 0.64; in [3], 0.49. Besides, the ILS at 25 mg/kg in [14] came to 133%; in assay [15], 150%. Moreover, the IC50 in assay [1] was determined as 7.9 nM.
For `CCOC(=O)Nc1cc2c(c(N)n1)N=C(c1ccc(Cl)c(Cl)c1)CN2`, the IC50 in [1] amounted to 18 nM.
On to `CCOC(=O)Nc1cc2c(c(N)n1)N=C(CN(C)c1ccc(C(=O)OC)cc1)CN2`, for which the Mitotic index in assay [3] is 0.61; in [17], 0.44. Also, the ILS at 25 mg/kg in assay [16] came out at 30%. Further, in assay [1], the IC50 turned out to be 58 nM.
In turn, `CCOC(=O)Nc1cc2c(c(N)n1)N=C(c1ccc(C)cc1)CN2` showed an increase in life span (ILS) at 12 mg/kg in assay [18] of 30%. The IC50 in [1] was 24 nM.
As for `CCOC(=O)Nc1cc2c(c(N)n1)N=C(c1ccc(Cl)cc1)CN2`, the ILS at 12.5 mg/kg in assay [19] was 37%. The molecule further returned a Mitotic index in assay [7] of 0.26. In assay [20], this molecule displayed an ILS at 200 mg/kg of 38%. Besides, in [1], the IC50 was found to be 52 nM. Moreover, the ILS at 6.25 mg/kg in assay [21] worked out at 38%.
For the molecule `CCOC(=O)Nc1cc2c(c(N)n1)N=C(c1ccc(C)c(C)c1)CN2`, the IC50 in [1] amounted to 138 nM.
Regarding `CCOC(=O)Nc1cc2c(c(N)n1)N=C(c1ccc(Cl)cc1Cl)CN2`, the IC50 in assay [1] was 44 nM.
`CCOC(=O)Nc1cc2c(c(N)n1)N=C(c1ccc(OC)cc1)CN2` had an ILS at 25 mg/kg in [4] of 50%. Moreover, the IC50 in assay [1] was determined as 4.1 nM.
In the case of `COC(=O)Nc1nc2cc(C(=O)c3cccs3)ccc2[nH]1` [NOCODAZOLE], in assay [1], the IC50 worked out at 27 nM.
Take `CC[C@]1(O)C[C@H]2CN(CCc3c([nH]c4ccccc34)[C@@](C(=O)OC)(c3cc4c(cc3OC)N(C=O)[C@H]3[C@@](O)(C(=O)OC)[C@H](OC(C)=O)[C@]5(CC)C=CCN6CC[C@]43[C@@H]65)C2)C1` [VINCRISTINE]: the IC50 in assay [1] is less than 1 nM.

Values taken from ChEMBL document CHEMBL1122127, “New anticancer agents: synthesis of 1,2-dihydropyrido[3,4-b]pyrazines (1-deaza-7,8-dihydropteridines)” (1982).
